An excerpt weighted towards active compounds, which were near 1.1% of everything screened.
MT1-MMP act inh: blocks activation of human MT1-MMP | hit rate 0.061% among 360,000 | GFP/RFP ratio change, % at 20 µM | HT1080 RFP-PRO-GFP cells, GFP/RFP ratio fluorescence, overnight; percent of plate control window, DMSO zero;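 active = GFP/RFP ratio change of at least 30% with cell ATP level not reduced by more than half and red fluorescence within 50% of control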
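Assay system: HT1080 RFP-PRO-GFP cells. Benchmarks: DMSO vehicle wells and RFP-L50D-GFP reporter cell wells. Times: overnight cell settling, then overnight compound exposure, 37 °C, 5% CO2. Compound: 20 µM single dose, 1% DMSO. Read-out basis: GFP/RFP fluorescence ratio.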
NPR2 activator: GC-B (human) receptor activation. HEK293-GC-B cells, CNP EC30, cGMP TR-FRET; 0% at EC30 CNP, 100% saturating CNP. P20594. activation, % at 10 µM. hit rate 0.11% among 370,000;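 active = activation at 10 µM reaching about 35% in either raw or pattern-adjusted values, limit read from the data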
NPR1 activator: GC-A (human) enzyme activation; P16066; HEK293 GC-A cells, cGMP TR-FRET, EC30 ANP; 0% at EC30 ANP, 100% saturating ANP; activation, % at 10 µM; hit rate 0.14% among 370,000; AID 1671463; in the data active = activation above about 40%
Target sequence (P16066 whole entry, looked up): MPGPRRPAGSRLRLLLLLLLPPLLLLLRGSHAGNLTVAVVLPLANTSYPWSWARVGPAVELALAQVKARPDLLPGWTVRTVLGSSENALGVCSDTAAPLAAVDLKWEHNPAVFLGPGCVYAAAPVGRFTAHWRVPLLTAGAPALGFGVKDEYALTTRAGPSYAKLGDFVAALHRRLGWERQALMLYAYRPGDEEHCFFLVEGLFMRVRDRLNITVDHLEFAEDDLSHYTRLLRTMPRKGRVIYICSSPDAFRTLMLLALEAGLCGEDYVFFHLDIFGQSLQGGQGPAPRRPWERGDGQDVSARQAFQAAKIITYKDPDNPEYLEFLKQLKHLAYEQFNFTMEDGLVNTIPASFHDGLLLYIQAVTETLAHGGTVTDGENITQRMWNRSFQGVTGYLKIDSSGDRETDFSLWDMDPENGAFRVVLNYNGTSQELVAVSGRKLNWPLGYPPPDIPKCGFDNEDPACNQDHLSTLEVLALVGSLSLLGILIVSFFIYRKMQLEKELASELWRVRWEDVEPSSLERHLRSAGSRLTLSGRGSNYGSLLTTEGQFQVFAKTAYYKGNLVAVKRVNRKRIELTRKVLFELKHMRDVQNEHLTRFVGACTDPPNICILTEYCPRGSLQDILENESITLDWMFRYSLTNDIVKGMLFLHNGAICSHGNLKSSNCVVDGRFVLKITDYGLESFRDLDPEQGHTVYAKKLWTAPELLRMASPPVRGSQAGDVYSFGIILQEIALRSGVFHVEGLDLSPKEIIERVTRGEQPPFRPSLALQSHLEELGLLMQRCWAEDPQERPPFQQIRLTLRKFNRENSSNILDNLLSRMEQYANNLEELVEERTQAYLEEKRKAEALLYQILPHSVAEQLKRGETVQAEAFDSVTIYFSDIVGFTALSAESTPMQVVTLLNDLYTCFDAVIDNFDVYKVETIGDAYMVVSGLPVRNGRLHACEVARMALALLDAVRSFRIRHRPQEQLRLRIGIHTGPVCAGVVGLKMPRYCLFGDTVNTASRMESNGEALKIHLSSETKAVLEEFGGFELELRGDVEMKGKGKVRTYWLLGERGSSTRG
SKN-1 block: blocks SKN-1 activity in C. elegans; C. elegans VP596 Pgst-4::GFP/RFP ratio, acrylamide-induced, 24 h; inhibition, % at 21.8 µM; hit rate 0.49% among 360,000; AID 624304;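 active = interference check ratio from 0.5 to 1.5 plus GFP to RFP signal ratio inhibition reaching or exceeding a fixed threshold, cut at about 30% in these data, passing the limit was not always enough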
Bfl-1 A1 inh: inhibitors of the anti-apoptotic protein A1, read as caspase activation. MEF A1-2A-BIM cells, Caspase-Glo 3/7 luminescence, 3 h; percent of clofoctol response, vehicle zero. caspase activation, % (test concentration not listed). hit rate 0.066% among 330,000. AID 2462;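 active = over half of replicate activation scores above 10%, or exactly half above 10 with the replicate mean above 10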
Tb MetRS inh: blocks T. brucei methionyl-tRNA synthetase activity | purified T. brucei MetRS, ATP depletion, Kinase-Glo luminescence | inhibition, % at 11.9 µM | hit rate 0.4% among 360,000 | AID 624268;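 active = inhibition above a per-plate cutoff of the control wells' mean inhibition plus 3 SD, cut at about 5.5% in these data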;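 also: 0% = DMSO wells median and 100% = median of wells with control inhibitor compound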
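technique = Kinase-Glo luminescence, ATP depletion format | system = purified MetRS (methionyl-tRNA synthetase) enzyme from Trypanosoma brucei | timing = 15 min preincubation, 2 h reaction, all 25 °C | evaluation = percent inhibition versus plate control medians | dosing = single dose, 11.9 µM final nominal, 0.9% final DMSO | also added = substrates ATP, L-methionine and bulk Escherichia coli tRNA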
* = called active by the depositor; . = no result given.

SMILES	MT1-MMP act inh	NPR2 activator	NPR1 activator	SKN-1 block	Bfl-1 A1 inh	Tb MetRS inh
CCn1c(C)c(C2=CCN(S(=O)(=O)c3ccccc3)CC2)c2ccccc21	0	-4	1	54*	0	0
O=C(Nc1ccc(F)cc1)Nc1c(-c2ccc(F)cc2)nc2ncccn12	.	7	2	.	.	.
O=C1/C(=C/N(C(=O)c2ccco2)c2ccc(Br)cc2)Sc2ccccc21	4	.	.	38*	-6	0
C=CCN(CC#CC1=CCCCC1)CC1CC1	.	7	0	.	.	.
O=C(CCNC(=O)c1ccc(Br)cc1)Nc1cccc(S(=O)(=O)N2CCCC2)c1	2	-3	-5	7	-1	1
O=C(Nc1ccc(OC(F)(F)F)cc1)Nc1c(-c2ccc(C(F)(F)F)cc2)nc2ncccn12	.	4	1	.	.	.
O=S(=O)(c1ccc(Cl)cc1)N1CCC(N2CCOCC2)CC1	-13	-2	2	12	-1	0
N#C/C(C(=O)Nc1ccc(Cl)cc1)=C(/S)Nc1ccccc1	2	34	58*	1	-5	2
COc1ccc(-c2cc(=O)oc3c(C)c(OC(=O)c4cccs4)ccc23)cc1	-20	6	-5	2	17*	0
O=C(NCCc1ccccc1)OCc1cn(-c2cccc(F)c2F)nn1	.	6	1	.	.	.
CCOC(CCn1ccc(O)c(Cc2ccc(Cl)cc2)c1=O)OCC	-4	3	5	5	1	0
O=C(OC12CCCN(C1)/C(=C/c1cccnc1)C2)C1CCCCC1 (stereo not drawn)	.	7	1	.	.	.
c1ccc(Cn2ccc3ccc(-c4ccc5ccn(Cc6cccc(Oc7ccccc7)c6)c5c4)cc32)cc1	.	-3	0	.	.	.
COC(=O)c1cc(NC(=O)CN(c2ccc3c(c2)OCO3)S(C)(=O)=O)ccc1Cl	-2	-2	-4	36*	0	0
Fc1cccc(Cl)c1CSc1ccc(-c2cccnc2)nn1	2	0	2	22	0	0
COc1cc(C2Nc3cccc4cccc(c34)N2)ccc1OC(C)=O	31*	.	.	-18	0	0
COc1cccc(/C=C2\CC(C)Cc3c2nc2ccccc2c3C(=O)O)c1OC (stereo not drawn)	0	1	1	40*	1	0
NC(=O)C1CCCN(C(=O)NC2CCCCC2)C1 (stereo not drawn)	1	11	2	40*	0	0
O=C(Nc1nc2ccc(Cl)cc2s1)c1cccc(N2C(=O)CCC2=O)c1	2	-5	74*	6	0	0
CCn1c(CSc2nnc(-c3ccncc3)n2C)nc2cc(C(=O)O)ccc21	21	0	5	41*	1	1
O=C(NCCc1nc2ccccc2[nH]1)/C(=C/c1ccc(F)cc1)NC(=O)c1ccco1	-1	-3	-2	-8	1	3
O=[N+]([O-])c1cc(S(=O)(=O)N2CCCC2)ccc1O	-1	2	-2	6	0	0
CCOC(=O)C(Oc1ccc2c(-c3ccc(OC)cc3)cc(=O)oc2c1C)c1ccccc1 (stereo not drawn)	-13	1	2	36*	0	0
CC12CCC(=O)N1C(C(=O)Nc1nc(-c3ccc(F)cc3)cs1)CS2 (stereo not drawn)	1	4	46*	3	1	0
O=C(CNc1cc(S(=O)(=O)N2CCOCC2)ccc1NCC1CCCO1)Nc1ccc(F)c(F)c1 (stereo not drawn)	-3	3	1	21	1	8.5*
SMILES	MT1-MMP act inh	NPR2 activator	NPR1 activator	SKN-1 block	Bfl-1 A1 inh	Tb MetRS inh
N#Cc1c(SCc2ccccc2)nc(N2CCOCC2)c2c1CCCC2	-12	37*	35	9	-1	0
CC1(C)OC(=O)C(=Cc2ccc(-c3ccc(S(N)(=O)=O)cc3)o2)C(=O)O1	-6	16	40*	-4	6.1*	-1
COC(=O)[C@]12C[C@H](CC(=O)N3CCN(C(=O)c4ccco4)CC3)C(=O)N(Cc3cccc4ccccc34)C1=C[C@H](COCc1ccccc1)O[C@@H]2C	.	5	0	.	.	.
O=S1(=O)c2ccc(N3CCCC3)cc2Oc2ccccc2CN1Cc1cn(Cc2ccccc2C(F)(F)F)nn1	.	2	4	.	.	.
Fc1ccc(-c2nnc(-c3ccc(Cl)cc3Cl)o2)cc1	-4	-5	3	48*	-6	-1
C[C@H](O)[C@@H]1CN2CCc3ccc(N4CCOCC4)cc3[C@@H]2C[C@@H]1N(C)C(=S)NCCc1ccccc1	.	-3	-4	.	.	.
O=C(c1cccs1)N1CCC(c2ccccc2)C1 (stereo not drawn)	-1	-2	0	11	-3	-1
Clc1ccc(-n2nnc(-c3nccs3)n2)cc1Cl	2	-10	0	61*	-11	0
N#C/C(=C/c1ccc(Sc2nc3ccccc3[nH]2)o1)c1cccc(Br)c1	-23	-15	-16	-18	-1	19*
Cc1ccc(CN[C@@H]2CC[C@@]34CCCN3C(=O)CCC[C@H]4C2)cc1	.	2	2	.	.	.
Cc1[nH]c2ccccc2c1C(=O)C(=O)N1CC(C)OC(C)C1 (stereo not drawn)	2	0	0	-2	1	1
COCCCNC(=O)C[C@H]1C[C@@]2(C(=O)OC)C(=C[C@H](C3CCCC3)O[C@@H]2C)N(CCc2ccc(OC)c(OC)c2)C1=O	.	4	1	.	.	.
CN(C(=O)C(C)(C)C)[C@H]1C[C@H]2c3[nH]c4ccccc4c3CCN2C(=O)[C@H]1CO	-7	5	18	11	.	1
COC(=O)c1cc(C(c2ccccc2O)C2CCC(C)(C)O2)n2ccccc12 (stereo not drawn)	.	-20	-28	.	.	.
CCCC(C)C(=O)NCc1ccccc1OC (stereo not drawn)	8	2	0	41*	-1	0
Brc1ccc(/C=N/Nc2ccc3ccccc3n2)cc1	.	-3	2	45*	-3	-2
Cn1nc(C(=O)N2CCN(S(=O)(=O)c3ccccc3)CC2)c2ccccc2c1=O	-5	0	-3	38*	0	0
COc1ccc(Nc2ccnc3ccccc23)cc1	-6	-6	8	-21	0	-1
CCOC(=O)c1ccc(NC(=O)Cn2nnc3ccccc32)cc1	-8	6	4	-3	1	-1
Cc1cc(OCc2nnc(SCC(=O)OC3CCCCC3)o2)ccc1Cl	1	7	66*	-9	0	-1
CCN(CC(=O)Nc1c(F)cccc1F)C(=O)/C=C/c1ccc(C)cc1	0	-3	-4	-6	12*	0
Cc1c(NS(=O)(=O)c2cc(C(=O)NCc3cccnc3)ccc2Cl)c(=O)n(-c2ccccc2)n1C	1	1	2	-3	-1	0
COc1cccc(N2CCN(CC(=O)NCc3ccc(Cl)cc3)CC2)c1	.	2	0	.	.	.
COc1ccc(-c2nc3cnccn3c2Nc2ccc(C)cc2)cc1	11	48*	62*	1	-2	-1

From PubChem
